Screening data deposited in PubChem BioAssay by The Scripps Research Institute Molecular Screening Center.
Only some compounds are listed: those with a hit (about 3.2% of all), similar ones and a draw of the others.
OX1R antag-1 = antagonists of human orexin 1 receptor (OX1R). O43613. OX1R-expressing cells, FRET antagonist read-out. inhibition, % at 6.6 µM. actives 1.8% (n = 330,000); in the data active = inhibition mostly above about 38%, no sharp cut-off; inactive = mostly below about 40%
CHO parental Ca = signal in parental CHO cells, OX1R antagonist counter-screen | AID 463079 | actives 0.63% (n = 330,000) | parental CHO-K1, ATP-induced calcium, Fluo-8 fluorescence | inhibition, % at 5.6 µM;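 active = inhibition above that plate's mean sample inhibition plus 3 SD, cut at about 26% in these data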
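Test system: parental CHO cells; detection: calcium-sensitive Fluo-8 fluorescence; evaluation: percent inhibition of calcium signal; also added: ATP as calcium-mobilizing challenge; repeats: one well per compound; control set: ATP-challenged DMSO wells low, unchallenged DMSO wells high; compound: single nominal dose of 5.6 µM per compound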
OX1R antag-2 = antagonists of human orexin 1 receptor. actives 0.43% (n = 330,000). CHO/OX1R cells, Fluo-8 calcium fluorescence, orexin A. inhibition, % at 5 µM;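 active = inhibition above its plate's threshold, mean inhibition of all tested compounds on the plate plus 3 SD, cut at about 37% in these data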
GPR7 antag = human neuropeptides B/W receptor 1 antagonism; P48145; GPR7-expressing cells, fluorescence antagonist assay; inhibition, % at 4.4 µM; actives 1.1% (n = 290,000); in the data active = inhibition above about 16%, passing the limit was not always enough;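 note: cells stimulated with the agonist NPW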
Target sequence (P48145 whole entry, looked up): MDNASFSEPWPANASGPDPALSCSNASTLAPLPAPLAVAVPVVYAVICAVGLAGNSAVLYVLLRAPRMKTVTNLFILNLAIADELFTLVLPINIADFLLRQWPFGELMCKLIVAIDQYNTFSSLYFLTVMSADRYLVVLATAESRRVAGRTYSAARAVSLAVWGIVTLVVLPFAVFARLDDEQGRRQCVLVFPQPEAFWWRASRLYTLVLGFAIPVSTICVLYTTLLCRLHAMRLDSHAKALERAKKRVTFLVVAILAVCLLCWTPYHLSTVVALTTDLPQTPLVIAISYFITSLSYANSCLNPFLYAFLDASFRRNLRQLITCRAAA
TRPML3 ag = agonists of human TRPML3 channel | HEK293 TRPML3-YFP, Fluo-8 calcium fluorescence; 100% = the carbachol control signal | Q8TDD5 | activation, % at 3 µM | actives 0.29% (n = 220,000);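 active = activation above its plate's cutoff, the mean activation of the plate's test wells plus 3 SD, cut at about 12% in these data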
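system = HEK293 cells stably carrying human TRPML3-YFP | doses = one concentration, 3 µM nominal, 0.3% DMSO | timing = dye loading 1 h 37 °C then 30 min ambient, 125 s read | detection = Fluo-8 calcium dye fluorescence, ex 470-495, em 515-575 nm | benchmarks = high control carbachol 87 µM, low control DMSO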
TRPN1 ag = activates the zebrafish TRPN1 channel. HEK293 zebrafish TRPN1-YFP, Fluo-8 calcium fluorescence; 100% = response to 87 µM carbachol. actives 0.18% (n = 220,000). activation, % at 3 µM. AID 1424;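 active = activation above its plate's cutoff, the mean activation of test wells on that plate plus 3 SD, cut at about 19% in these data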
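Material: zebrafish TRPN1-YFP in HEK293 cells. Doses: one dose of 3 µM, 0.3% DMSO. Incubation: dye 1 h 37 °C plus 30 min RT. Measured by: intracellular calcium fluorescence with Fluo-8.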
Each line names hits and unclear results; the compound was inactive in the other large screens.

O=C(NCCc1cn2ccsc2n1)C1CCCCC1	none
CCC(=O)N(C1=C(NC(C)C)C(=O)c2ccccc2C1=O)C(C)C	none
Cc1ccccc1C(=O)NNc1ccc(-c2csnn2)cc1	none
CCCCc1cc(=O)oc2c3c(cc(OCC(=O)NCCCO)c12)OC(C)(C)CC3	none (no result: TRPML3 ag, TRPN1 ag)
Cc1ccc(Cl)cc1NC(=O)[C@@H]1CCC(=O)N1C1OC(=O)c2ccccc21 (some centres undefined)	none (no result: TRPML3 ag, TRPN1 ag)
CCOC(=O)c1ccc(NC(=O)c2nc(S(=O)(=O)Cc3ccccc3)ncc2Cl)cc1	OX1R antag-2 73 (no result: TRPML3 ag, TRPN1 ag)
CC(C)(C)NC(=O)CSc1nc2ccc(NC(=O)CSc3nnnn3Cc3ccccc3)cc2s1	CHO parental Ca 37
N=c1c(C(=O)NCc2ccc3c(c2)OCO3)cc2c(=O)n3ccccc3nc2n1Cc1cccnc1	none
O=C(Cc1cccc2ccccc12)NC(NC(=S)Nc1ccccc1Cl)C(Cl)(Cl)Cl (centres undefined)	none
COc1cc(CN2CCCC(C(=O)N3CCc4ccccc4C3)C2)cc(OC)c1OC (centres undefined)	none (no result: TRPML3 ag, TRPN1 ag)
COc1ccccc1NS(=O)(=O)c1cccc(NC(=O)Nc2ccc(Cl)cc2)c1	OX1R antag-1 51.8, CHO parental Ca 81.9, OX1R antag-2 50.9
COc1cc([N+](=O)[O-])cc(/C=C2/SC(=S)N(Cc3ccccc3)C2=O)c1O	CHO parental Ca 49, OX1R antag-2 68 (no result: TRPML3 ag, TRPN1 ag)
Cc1cc(/C=C2\C(=N)N3N=C(S(C)(=O)=O)SC3=NC2=O)c(C)n1Cc1ccccc1	OX1R antag-1 58
Nc1ccc(-c2nc3nc(N)nc(N)c3nc2-c2ccc(N)cc2)cc1	OX1R antag-1 40
COc1cccc(=O)c2c(C)oc(C)c12	GPR7 antag 19.4
O=C(OCC(=O)c1ccc(Cl)cc1Cl)c1cnccn1	none (no result: TRPML3 ag, TRPN1 ag)
CNCCNC[C@H](Cc1cccc2ccccc12)NCCc1ccccc1	none (no result: GPR7 antag, TRPML3 ag, TRPN1 ag)
Cn1c(/C(C#N)=C/c2ccc(O)cc2)nc2ccccc21	none
Cc1cc(C)n2cc(CSc3nc4cc(Cl)ccc4o3)nc2n1	none
CC1CN(C(=O)COC(=O)CSc2ccc(C(N)=O)cc2[N+](=O)[O-])CC(C)O1 (centres undefined)	OX1R antag-1 73 (no result: GPR7 antag, TRPML3 ag, TRPN1 ag)
Cc1ccc(C(=O)CSc2cnc3ccccc3n2)cc1C	OX1R antag-1 66
O=c1[nH]c2c(=O)[nH]cnc2nc1-c1ccccc1	OX1R antag-1 40 (no result: GPR7 antag, TRPML3 ag, TRPN1 ag)
CC(C)(C)c1cc[n+](-c2[nH]c(=O)sc2/C=N/NC(=O)c2ccccc2[O-])cc1	OX1R antag-1 57 (no result: TRPML3 ag, TRPN1 ag)
C=CCCCCCCCCc1nc(SCC(C)=O)n[nH]1	GPR7 antag 20
CCN(CC(=O)Nc1c(F)cccc1F)C(=O)CNC(=O)c1ccc(Br)o1	OX1R antag-1 60 (no result: GPR7 antag, TRPML3 ag, TRPN1 ag)
COCCNC(=S)N(CCc1c(C)[nH]c2ccccc12)Cc1cccnc1	none (no result: TRPML3 ag, TRPN1 ag)
O=C(O)c1cccc(Nc2ncnc3ccccc23)c1	none
O=C(CCN1C(=O)S/C(=C\c2ccccc2)C1=O)N1CCOCC1	OX1R antag-1 56
O=C(Cc1coc2ccc3ccccc3c12)NCc1ccccc1	none
CN(C)C=Nc1ccc2nc3c(cc2c1)[nH]c1ccccc13	OX1R antag-1 55 (no result: TRPML3 ag, TRPN1 ag)
Cc1ccc(C(=O)NC2CC2)cc1S(=O)(=O)N1CCOCC1	none (no result: GPR7 antag, TRPML3 ag, TRPN1 ag)
CC1(C)CC(=O)C=C(Nc2ccc([N+](=O)[O-])cc2)C1	OX1R antag-1 28.5 (no result: TRPML3 ag, TRPN1 ag)
O=C(NCc1ccco1)C1CCN(C(=O)c2ccc(Cl)cc2)CC1	none (no result: GPR7 antag, TRPML3 ag, TRPN1 ag)
Cc1ccc(S(=O)(=O)Nc2c(C)nn(C)c2C)c(C)c1	none (no result: GPR7 antag, TRPML3 ag, TRPN1 ag)
C=CCOC(=O)c1[nH]c2c(c1C)C(=O)CC(c1cc(OC)c(OC)c(OC)c1)C2 (centres undefined)	CHO parental Ca 33
CC(C)c1nnc(NC(=O)CCC(=O)NC2CCCc3ccccc32)s1 (centres undefined)	none
C/C(=N/O)c1ccc2c(c1)OCCOCCOc1cc(/C(C)=N/O)ccc1OCCOCCO2	none
O=C(NNC(=O)C1CC1)c1cc2cc3ccccc3nc2s1	OX1R antag-1 54
COc1ccccc1C(=O)N=Nc1c(O)[nH]c2ccc([N+](=O)[O-])cc12	none (no result: OX1R antag-1, CHO parental Ca, OX1R antag-2)
O=C(O)c1cccc(N2C(=O)c3cc([N+](=O)[O-])cc4cc([N+](=O)[O-])cc(c34)C2=O)c1	OX1R antag-1 96 (no result: TRPML3 ag, TRPN1 ag)
CNC(=O)c1cc2c(ccc3ccccc32)o1	none
